Experimental data reported in ChEMBL document CHEMBL3862000, “Tetrahydroindazole derivatives as potent and peripherally selective cannabinoid-1 (CB1) receptor inverse agonists” (Bioorg Med Chem Lett, 2016).

How the values were obtained:
[1] = biological target: Cannabinoid receptor 1 (Homo sapiens, UniProt P21554); assay: Inverse agonist activity at human cannabinoid receptor 1 expressed in HEK293 cells assessed as increase in forskolin-induced cAMP production preincubated with cells followed by forskolin stimulation measured after 30 mins in presence of D2-labeled cAMP and Eu3+-TBP-NHS cryptate by HTRF assay; format: functional, cell-based
[2] = biological target: Cannabinoid receptor 2 (Homo sapiens, UniProt P34972); assay: Inverse agonist activity at human cannabinoid receptor 2 expressed in HEK293 cells assessed as increase in forskolin-induced cAMP production preincubated with cells followed by forskolin stimulation measured after 30 mins in presence of D2-labeled cAMP and Eu3+-TBP-NHS cryptate by HTRF assay; format: functional, cell-based
[3] = Drug uptake in C57bl/6j mouse plasma at 20 mg/kg, po measured at 2 hrs post dose by LC/MS analysis; format: ADME, organism-based
In short: (§1)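 Male mice dosed orally. Plasma taken by retro-orbital bleed at 1 h and 2 h or 1 h and 4 h. Whole brain minus cerebellum removed at 2 h or 4 h, weighed wet, frozen, then homogenized in saline. Compound measured by LC/MS; LOQ 5 ng/ml. B/P ratio is brain over plasma concentration.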

[4] = Drug uptake in C57bl/6j mouse brain without cerebellum at 20 mg/kg, po measured at 2 hrs post dose by LC/MS analysis; format: ADME, organism-based; conditions: for Drug uptake: in vivo, 2 h; in short: as §1
[5] = Ratio of drug level in C57bl/6j mouse brain to plasma at 20 mg/kg, po; format: ADME, organism-based; conditions: read-out: BPR; in short: as §1
[6] = Drug uptake in C57bl/6j mouse plasma at 20 mg/kg, po measured at 4 hr post dose by LC/MS analysis; format: ADME, organism-based
In short: (§2)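 Male C57bl/6j mice given a single oral dose of 20 mg/kg. Plasma drawn by retro-orbital bleed at 1 h and 4 h. Whole brain minus cerebellum taken at 4 h, wet-weighed, frozen, then homogenized in saline. Compound levels in plasma and brain measured by LC/MS (LOQ 5 ng/ml). Brain/plasma ratio taken from the two concentrations.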

[7] = Drug uptake in C57bl/6j mouse brain without cerebellum at 20 mg/kg, po measured at 4 hr post dose by LC/MS analysis; format: ADME, organism-based; conditions: in vivo; in short: as §2
[8] = system: Mus musculus; assay: Antiobesity activity in diet-induced obese mouse model assessed as fasting plasma glucose AUC (0 to 120 mins) at 30 mg/kg, po qd for 3 weeks measured on day 19 post glucose challenge by OGTT (reference value: 29890.50 +/- 2516.45 mg/dL.min); format: functional, organism-based; design: dose 30 mg/kg, time < 2 hr
[9] = Drug uptake in diet-induced obese mouse plasma at 30 mg/kg, po qd for 3 weeks measured 2 hrs post last dose on day 23; format: ADME, organism-based
In short: (§3)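 Dosing ran daily, oral, in 10% PEG400 + 10% solutol at 5 mL/kg, […], run alongside the efficacy study. Plasma and brain compound levels measured 2 h after the last dose; B/P ratio is brain over plasma concentration.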

[10] = Drug uptake in diet-induced obese mouse brain at 30 mg/kg, po qd for 3 weeks measured 2 hrs post last dose on day 23; format: ADME, organism-based; conditions: in vivo; in short: as §3
[11] = Ratio of drug level in diet-induced obese mouse brain to plasma at 30 mg/kg, po qd for 3 weeks measured 2 hrs post last dose on day 23; format: ADME, organism-based; conditions: read-out: BPR; in short: as §3
[12] = system: Mus musculus; assay: Toxicity in diet-induced obese mouse model assessed as effect on food intake at 30 mg/kg, po qd for 3 weeks measured on day 19 up to 120 mins post glucose challenge; format: organism-based; conditions: in vivo
[13] = system: Mus musculus; assay: Toxicity in diet-induced obese mouse model assessed as effect on body weight at 30 mg/kg, po qd for 3 weeks measured on day 19 up to 120 mins post glucose challenge; format: organism-based; conditions: in vivo
[14] = system: Rattus norvegicus; assay: Toxicity in Sprague-Dawley rat assessed as CNS-mediated behavior at 30 mg/kg, po by measuring stereotypic activity after 15 mins measured up to 2 hrs; format: organism-based; conditions: in vivo
In short: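 Rats given vehicle (10% PEG400 and 10% solutol) or compound orally. Stereotypic activity recorded automatically from 15 min post-dose for a total of 2 h.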

Sequence of Cannabinoid receptor 2 (P34972 whole entry): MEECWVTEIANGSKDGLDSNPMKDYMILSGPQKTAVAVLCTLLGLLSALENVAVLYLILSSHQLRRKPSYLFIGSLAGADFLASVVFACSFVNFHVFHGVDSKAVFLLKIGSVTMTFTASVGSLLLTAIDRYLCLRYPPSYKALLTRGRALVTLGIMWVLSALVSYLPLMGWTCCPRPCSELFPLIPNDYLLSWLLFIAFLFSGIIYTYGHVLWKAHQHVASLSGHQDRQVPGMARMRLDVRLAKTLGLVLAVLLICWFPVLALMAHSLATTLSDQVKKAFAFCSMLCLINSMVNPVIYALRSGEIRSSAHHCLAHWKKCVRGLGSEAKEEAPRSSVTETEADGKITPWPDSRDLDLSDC
Sequence of Cannabinoid receptor 1 (P21554 whole entry): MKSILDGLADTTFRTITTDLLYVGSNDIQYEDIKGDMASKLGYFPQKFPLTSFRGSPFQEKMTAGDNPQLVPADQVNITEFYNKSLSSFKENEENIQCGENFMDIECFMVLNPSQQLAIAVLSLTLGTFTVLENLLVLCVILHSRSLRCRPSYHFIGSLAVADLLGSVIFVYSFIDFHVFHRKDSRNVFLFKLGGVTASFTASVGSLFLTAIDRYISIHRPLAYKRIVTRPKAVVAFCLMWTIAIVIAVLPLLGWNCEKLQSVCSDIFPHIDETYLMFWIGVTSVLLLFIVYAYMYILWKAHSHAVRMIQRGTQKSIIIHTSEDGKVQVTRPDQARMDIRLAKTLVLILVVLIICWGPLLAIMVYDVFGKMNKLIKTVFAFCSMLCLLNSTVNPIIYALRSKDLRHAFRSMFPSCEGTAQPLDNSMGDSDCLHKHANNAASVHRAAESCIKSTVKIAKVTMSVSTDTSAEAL

EC50 [1]	EC50 [2]	concentration at 2 h [3]	Drug uptake [4]	Kp [5]	concentration at 2 h [9]	Drug uptake [10]	Kp at 2 h [11]	SMILES	concentration at 2 h ([4]; C57BL/6J, brain without cerebellum, read-out: Drug uptake)	concentration at 4 h [6]	Drug uptake [7]	AUC [8]	Activity [12]	Activity [13]	Activity [14]
4 nM	560 nM	380 nM	0.16 nmol/g	0.48				C[C@@H](NC(=O)c1nn(-c2ccc(Cl)cc2Cl)c2c1CCCC/C2=C\c1ccc(Cl)cn1)c1ccccn1							
35 nM	3820 nM	2960 nM	0.24 nmol/g	0.08				C[C@@H](NC(=O)c1nn(-c2ccc(Cl)cc2Cl)c2c1CCC/C2=C\c1ccc(Cl)s1)c1ccccn1							
56 nM	> 10000 nM	4760 nM	0.05 nmol/g	0.01				C[C@@H](NC(=O)c1nn(-c2ccc(Cl)c(Cl)c2)c2c1CCCC/C2=C\c1ccc(C(F)(F)F)cc1)c1ccccn1							
34 nM	> 10000 nM			0.09				O=C(NC1CCN(c2ccccn2)CC1)c1nn(-c2ccc(Cl)cc2Cl)c2c1CCC/C2=C\c1ccc(Cl)cc1		450 nM	0.04 nmol/g				
7 nM	743 nM	830 nM	0.13 nmol/g	0.16				C[C@@H](NC(=O)c1nn(-c2ccc(Cl)cc2Cl)c2c1CCCC/C2=C\c1ccc(Cl)cc1)c1ccccn1							
127 nM	> 10000 nM	3720 nM	0.97 nmol/g	0.26				C[C@@H](NC(=O)c1nn(-c2ccc(Cl)cc2)c2c1CCC/C2=C\c1ccc(Cl)cc1)c1ccccn1							
28 nM	> 10000 nM	2470 nM	1.02 nmol/g	0.41				C[C@@H](NC(=O)c1nn(-c2ccc(Cl)cc2)c2c1CCCC/C2=C\c1ccc(F)cc1)c1ccccn1							
7 nM	1610 nM			0.82				O=C(NC1(c2ccccn2)CC1)c1nn(-c2ccc(Cl)cc2)c2c1CCC/C2=C\c1ccc(Cl)cc1		1610 nM	1.28 nmol/g				
2 nM	9410 nM	3630 nM	0.56 nmol/g	0.15				C[C@@H](NC(=O)c1nn(-c2ccc(Cl)cc2Cl)c2c1CCCC/C2=C\c1ccc(Cl)s1)c1ccccn1							
18 nM	> 10000 nM			0.11				C[C@@H](NC(=O)c1nn(-c2ccc(C(F)(F)F)cc2Cl)c2c1CCC/C2=C\c1ccc(Cl)s1)c1ccccn1		460 nM	0.051 nmol/g				
12 nM	> 11000 nM	1520 nM	0.035 nmol/g	0.02				O=C(NC1CCN(c2ccccn2)CC1)c1nn(-c2ccc(Cl)cc2Cl)c2c1CCC/C2=C\c1ccc(F)cc1							
4 nM	> 10000 nM	1560 nM	1.39 nmol/g	0.92				C[C@@H](NC(=O)c1nn(-c2ccc(Cl)cc2Cl)c2c1CCC/C2=C\c1ccc(F)cc1)c1ccccn1							
28 nM	> 10000 nM	2030 nM	0.05 nmol/g	0.03				O=C(NC1CCN(c2ccccn2)CC1)c1nn(-c2ccc(Cl)cc2Cl)c2c1CCCC/C2=C\c1ccc(F)cc1							
35 nM	2000 nM	1620 nM	0.07 nmol/g	0.05	6620 nM	0.25 nmol/g	0.037	C[C@@H](NC(=O)c1nn(-c2ccc(Cl)c(Cl)c2)c2c1CCCC/C2=C\c1ccc(F)cc1)c1ccccn1				3.67e+06 ng·h/mL	Non-Toxic	Non-Toxic	Non-Toxic

SMILES	EC50 [1]	EC50 [2]	concentration at 2 h [3]	Drug uptake [4]	Kp [5]	concentration at 2 h [9]	Drug uptake [10]	Kp at 2 h [11]	concentration at 2 h ([4]; C57BL/6J, brain without cerebellum, read-out: Drug uptake)	concentration at 4 h [6]	Drug uptake [7]	AUC [8]	Activity [12]	Activity [13]	Activity [14]
O=C(NC1(c2ccccn2)CC1)c1nn(-c2ccc(Cl)c(Cl)c2)c2c1CCCC/C2=C\c1ccc(F)cc1	13 nM	807 nM	2410 nM	0.11 nmol/g	0.05										
C[C@@H](NC(=O)c1nn(-c2ccc(Cl)cc2Cl)c2c1CCCC/C2=C\c1ccc(F)cc1)c1ccccc1	6 nM	5590 nM	1290 nM						< 5 ng/mL						
C[C@@H](NC(=O)c1nn(-c2ccc(Cl)cc2)c2c1CCC/C2=C\c1ccc(Cl)cn1)c1ccccn1	22 nM	> 10000 nM	2930 nM	1.91 nmol/g	0.65										
C[C@@H](NC(=O)c1nn(-c2ccc(Cl)c(Cl)c2)c2c1CCC/C2=C\c1ccc(Cl)s1)c1ccccn1	37 nM	> 10000 nM			0.03					3180 nM	0.1 nmol/g				
C[C@@H](NC(=O)c1nn(-c2ccc(C(F)(F)F)cc2Cl)c2c1CCCC/C2=C\c1ccc(Cl)s1)c1ccccn1	8 nM	> 10000 nM			0.28					640 nM	0.17 nmol/g				
C[C@@H](NC(=O)c1nn(-c2ccc(Cl)cc2Cl)c2c1CCC/C2=C\c1ccc(Cl)cc1)c1ccccn1	30 nM	854 nM			0.2					1600 nM	0.32 nmol/g				
O=C(NC1(c2ccccn2)CC1)c1nn(-c2ccc(C(F)(F)F)cc2Cl)c2c1CCCC/C2=C\c1ccc(Cl)s1	8 nM	> 10000 nM			0.24					1540 nM	0.36 nmol/g				
C[C@@H](NC(=O)c1nn(-c2ccc(Cl)c(Cl)c2)c2c1CCCC/C2=C\c1ccc(Cl)cc1)c1ccccn1	37 nM	> 10000 nM	2400 nM	0.05 nmol/g	0.02										
O=C(NC1(c2ccccn2)CC1)c1nn(-c2ccc(C(F)(F)F)cc2Cl)c2c1CCC/C2=C\c1ccc(Cl)s1	11 nM	> 10000 nM			0.14					4630 nM	0.64 nmol/g				
